Screening data deposited in PubChem BioAssay by Broad Institute.
SIRT5 block: sirtuin-5 (human) deacylase inhibition | inhibition, % at 15 µM | Purified SirT5, succinyl-peptide AMC, trypsin-coupled fluorescence | Q9NXA8 | 1.1% of 330,000 active; in the data active means inhibition above about 15%; inconclusive means no clear call, values can overlap the other calls
ERAP1 inh: ERAP1 (human) enzyme inhibition. Q9NZ08. recombinant ERAP1, Leu-AMC fluorescence, 60 min. inhibition, % at 10.7 µM. 0.15% of 340,000 active. AID 652197;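 active means mean replicate inhibition of at least 30%, or all replicates individually reaching that 30% level; inactive means mean below 30% and not every replicate reaching it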
Target sequence (Q9NZ08 whole entry, looked up): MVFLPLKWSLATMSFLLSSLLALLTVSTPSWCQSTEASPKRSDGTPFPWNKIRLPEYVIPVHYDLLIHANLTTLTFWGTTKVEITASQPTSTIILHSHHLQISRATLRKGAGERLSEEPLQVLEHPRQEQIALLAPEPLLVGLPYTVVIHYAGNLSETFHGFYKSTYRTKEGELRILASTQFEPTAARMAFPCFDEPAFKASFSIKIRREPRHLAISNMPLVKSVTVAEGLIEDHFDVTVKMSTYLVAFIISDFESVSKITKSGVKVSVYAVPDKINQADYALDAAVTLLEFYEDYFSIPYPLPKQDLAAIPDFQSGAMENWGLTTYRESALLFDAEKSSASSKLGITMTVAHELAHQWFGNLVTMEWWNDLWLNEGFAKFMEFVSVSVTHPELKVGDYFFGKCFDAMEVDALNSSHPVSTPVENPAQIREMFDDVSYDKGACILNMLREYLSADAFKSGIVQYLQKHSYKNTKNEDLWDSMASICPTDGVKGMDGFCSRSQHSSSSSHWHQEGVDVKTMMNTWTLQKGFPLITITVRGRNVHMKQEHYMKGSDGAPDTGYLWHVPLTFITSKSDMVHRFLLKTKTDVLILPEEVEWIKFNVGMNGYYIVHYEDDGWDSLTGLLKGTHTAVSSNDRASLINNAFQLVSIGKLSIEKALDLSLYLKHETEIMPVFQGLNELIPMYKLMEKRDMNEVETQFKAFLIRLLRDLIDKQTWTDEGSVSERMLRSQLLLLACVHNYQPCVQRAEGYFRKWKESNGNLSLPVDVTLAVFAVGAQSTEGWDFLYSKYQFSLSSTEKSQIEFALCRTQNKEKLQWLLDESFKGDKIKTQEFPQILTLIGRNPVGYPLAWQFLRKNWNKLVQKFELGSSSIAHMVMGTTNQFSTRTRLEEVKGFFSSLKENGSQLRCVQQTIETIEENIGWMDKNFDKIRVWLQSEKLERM
PglD DTNB: PglD (C. jejuni) enzyme inhibition; purified PglD enzyme, DTNB colorimetric CoA detection; inhibition, % at 12.5 µM; 0.098% of 360,000 active; in the data active means inhibition above about 16%, passing the limit was not always enough; inconclusive means no clear call, values can overlap the other calls
E-selectin induc: induces E-selectin expression in human endothelial cells. P16581. HUVEC E-selectin immunofluorescence imaging; normalized: neutral wells 0, TNF-alpha wells 100. activation, % at 7.58 µM. 0.37% of 260,000 active;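 active means mean E-selectin-positive cell signal at least 10% of the positive control, reached in at least 60% of replicates, without over 20% cell loss; inconclusive means no rule given, readout overlaps actives, possibly toxicity-flagged; inactive means the rest, including those meeting only one limit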
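System: HUVEC / Compound: single concentration / Signal: immunofluorescence imaging / Read-out: percent E-selectin-positive cells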
DENV2 CPE: DENV2-induced cell death inhibition; DENV2-infected cells, cytopathic effect rescue, plate reader; CPE inhibition, % at 9.99 µM; 1.7% of 350,000 active; in the data active means CPE inhibition above about 20%, passing the limit was not always enough; inconclusive means no clear call, values can overlap the other calls; tested in BHK-21 cells
Large screens that a line does not name were inactive; ! = a repeat was not active. Hits are enriched below; roughly 2.5% of the tested compounds scored in any of these assays.

COc1cccc(-c2nc(C(=O)NCCCN3CCOCC3)cc3c2[nH]c2ccccc23)c1	DENV2 CPE inconclusive (no result: SIRT5 block, E-selectin induc)
O=C(C[C@H]1CC[C@@H]2[C@H](COC[C@H](O)CN2Cc2ccc3c(c2)OCO3)O1)N1CCOCC1	none
Cc1cccc(CN2C[C@]34C=C[C@@H](C[C@@H]3S2(=O)=O)O4)c1	DENV2 CPE 48 (no result: SIRT5 block)
Cc1cc(-c2cc(NC(=O)Cc3c(C)[nH]c4ccccc34)ccc2N(C)c2cccnc2)ccc1F	none (no result: SIRT5 block, PglD DTNB)
CCC(=O)N1CC[C@@H]2[C@H]1c1cc(C#Cc3ccc(F)cc3)ccc1N[C@@H]2CO	none
C[C@@H]1CCCCO[C@H](CN(C)C(=O)C2CCCCC2)[C@H](C)CN([C@H](C)CO)C(=O)c2cc(NS(=O)(=O)c3ccc(Cl)cc3)ccc2O1	DENV2 CPE 38.6
COc1ccc(-c2ccc([C@@H]3[C@@H](C#N)N(C(=O)C4CC4)[C@H]3CO)cc2)cc1	none
CCc1cc2c(=O)c(-c3cnn(-c4ccccc4)c3)c(C)oc2cc1OCC(=O)Nc1cccc(C)c1	SIRT5 block 27 (no result: PglD DTNB, E-selectin induc)
O=C(Nc1ccccc1F)C1CC1c1ccccc1 (stereo unspecified)	none (no result: PglD DTNB)
C[C@H]1CCCCO[C@H](CN(C)S(=O)(=O)c2ccc(F)cc2)[C@@H](C)CN([C@@H](C)CO)C(=O)c2cc(NC(=O)c3ccccc3)ccc2O1	none
C[C@H]1CN([C@@H](C)CO)C(=O)Cc2cc(NC(=O)Nc3cccc4ccccc34)ccc2O[C@H]1CN(C)Cc1ccc(Cl)c(Cl)c1	SIRT5 block 15.4
C[C@@H]1CN([C@H](C)CO)C(=O)c2cc(-c3ccc(F)cc3)cnc2O[C@H]1CN(C)C(=O)Cc1ccccn1	SIRT5 block 23
C[C@H](CO)N1C[C@H](C)[C@H](CN(C)C(=O)CC2CC2)Oc2cc(C#CC(C)(C)O)ccc2S1(=O)=O	SIRT5 block 18
CC(C)(C)c1ccc(S(=O)(=O)NC(=O)C2(C)CCN2C(=O)C2CCCCC2)cc1 (stereo unspecified)	SIRT5 block 19
CN1c2ccc(Br)cc2[C@@H]2[C@@H](CCN2C(=O)C2CCCCC2)[C@@H]1CO	DENV2 CPE 67.1
COCCn1c(C)cc(C(=O)CSc2nc3ccccc3c(=O)n2Cc2ccco2)c1C	DENV2 CPE 22.9 (no result: E-selectin induc)
CC(NC(=O)c1cc(-c2ccc3c(c2)OCO3)nc2ccccc12)C(C)(C)C (stereo unspecified)	none (no result: SIRT5 block, ERAP1 inh, E-selectin induc, DENV2 CPE)
Cc1cc(Nc2cccc(F)c2)cc(=O)n1-c1cccc(F)c1	none (no result: SIRT5 block, PglD DTNB)
Cc1ccc(N2C(=O)c3ccccc3C2(O)c2ccccc2)cc1 (stereo unspecified)	none (no result: SIRT5 block, E-selectin induc)
C[C@H]1CN([C@@H](C)CO)S(=O)(=O)c2ccc(C#CC(C)(C)O)cc2O[C@H]1CN(C)C(=O)CC1CC1	none
COc1ccc(CC(=O)c2ccc(OC)c(OC)c2)cc1	none (no result: PglD DTNB)
C[C@H](CO)N1C[C@H](C)[C@@H](CN(C)C(=O)Nc2ccc(F)cc2)OCc2ccccc2-c2c(n(C)c3ccccc23)C1=O	SIRT5 block 15
COc1ccc(NC(=O)N(C)C[C@H]2OCCCC[C@@H](C)Oc3ccc(NC(=O)CCC(F)(F)F)cc3C(=O)N([C@@H](C)CO)C[C@H]2C)cc1	DENV2 CPE 20.9
CCC(=O)OCC(=O)Nc1cc(C)c(C)cc1[N+](=O)[O-]	none (no result: DENV2 CPE)
CCN(CC)CCNC(=O)c1ccc(NC(=O)Cc2ccc(OC)c(S(=O)(=O)N3CCOCC3)c2)cc1	DENV2 CPE 40 (no result: PglD DTNB, E-selectin induc)
C[C@H]1CN([C@@H](C)CO)C(=O)Cc2cc(NC(=O)Nc3cccc4ccccc34)ccc2O[C@H]1CN(C)S(C)(=O)=O	none
COc1ccc(S(=O)(=O)N(C)C[C@@H]2Oc3ncc(-c4ccncc4)cc3C(=O)N([C@H](C)CO)C[C@H]2C)cc1	none
Cc1ccc(S(=O)(=O)Nc2ccc3c(c2)C(=O)N([C@@H](C)CO)C[C@H](C)[C@@H](CN(C)Cc2ccc(C(F)(F)F)cc2)OCCCC[C@H](C)O3)cc1	SIRT5 block 23.0 (no result: E-selectin induc)
COc1ccc(NC(=O)N(C)C[C@H]2Oc3c(NS(=O)(=O)c4ccc(Cl)cc4)cccc3C(=O)N([C@H](C)CO)C[C@H]2C)cc1	DENV2 CPE 49
O=c1oc2ccccc2n1Cc1ccccc1F	none
COc1ccc(NC(=O)NNC(=O)COc2ccc3cc(Br)ccc3c2)cc1	none
COc1ccc(C(=O)N2CCN(C3CCCCC3)CC2)cc1OC	DENV2 CPE 31.2 (no result: E-selectin induc)
C[C@@H]1CN([C@@H](C)CO)C(=O)c2cc(NC(=O)Cn3cnnn3)ccc2O[C@@H]1CN(C)CC1CCCCC1	none (no result: DENV2 CPE)
Cc1cccc(C)c1-n1nnnc1C1(C)CCC(=O)N1Cc1cccnc1 (stereo unspecified)	DENV2 CPE 38 (no result: SIRT5 block, PglD DTNB)
COc1ccc(NC(=O)Nc2c[nH]c(=O)[nH]c2=O)cc1OC	none (no result: E-selectin induc)
Cc1cc(C)cc(N(C(=O)c2csnn2)C(C(=O)NC(C)(C)C)c2ccncc2)c1 (stereo unspecified)	none (no result: PglD DTNB)
COc1ccc(-c2ccc([C@@H]3[C@@H](CO)N(C(=O)NC4CCCC4)[C@H]3C#N)cc2)cc1	DENV2 CPE 22
COc1ccc(N2CCN(C(=O)[C@@H](NC(=O)c3ccccc3Cl)C(C)C)CC2)cc1	SIRT5 block 16
COc1ccc(OC)c(C2C(C(=O)Nc3ccccc3OC)=C(C)Nc3nc(CCCO)nn32)c1 (stereo unspecified)	none
CCCC#Cc1cnc2c(c1)C(=O)N([C@@H](C)CO)C[C@H](C)[C@H](CN(C)C(=O)c1ccc3c(c1)OCO3)O2	none
COc1ccc(S(=O)(=O)N(C)C[C@@H]2OCc3cnnn3CCCC(=O)N([C@H](C)CO)C[C@H]2C)cc1	none
C[C@@H]1CN([C@H](C)CO)C(=O)c2cc(C#CCN(C)C)cnc2O[C@H]1CN(C)C(=O)c1ccc2c(c1)OCO2	none
C[C@@H]1CN([C@@H](C)CO)C(=O)Cc2cc(NC(=O)CCN3CCOCC3)ccc2O[C@@H]1CN(C)Cc1ccc(C(=O)Nc2ccccc2N)cc1	none (no result: PglD DTNB)
CCCN1[C@H](C(=O)N(C)C)[C@@H](CO)[C@@H]2Cn3c(ccc(-c4ccccc4)c3=O)[C@@H]21	none (no result: PglD DTNB)
C[C@H](NC(=O)N(C)C[C@H]1OCc2ccccc2-c2c(n(C)c3ccccc23)C(=O)N([C@H](C)CO)C[C@H]1C)c1ccccc1	DENV2 CPE 32 (no result: PglD DTNB, E-selectin induc)
COc1cccc(S(=O)(=O)N(C)C[C@H]2Oc3ncc(Br)cc3C(=O)N([C@H](C)CO)C[C@H]2C)c1	none
CN1[C@@H]2c3ccc(C4=CCCC4)c(=O)n3C[C@@H]2[C@@H](CO)[C@@H]1C(=O)NCc1ccccc1F	DENV2 CPE 50
CCOC(=O)C1CCN(C(=O)c2ccc(OCC(=O)Nc3cccc(C(F)(F)F)c3)c(OC)c2)CC1	none (no result: PglD DTNB)
Fc1ccccc1-c1nc(-c2ccccc2)no1	none (no result: SIRT5 block, ERAP1 inh, E-selectin induc, DENV2 CPE)
CCOC(=O)C1CCCN(C(=O)c2cccc3ccccc23)C1 (stereo unspecified)	none
C[C@@H]1CN([C@@H](C)CO)C(=O)Cc2cc(NC(=O)CCCCCC(=O)Nc3ccccc3N)ccc2O[C@@H]1CN(C)Cc1ccc(C(F)(F)F)cc1	DENV2 CPE 96
CCOC(=O)CN1C(=O)S/C(=C\c2ccc(-c3ccc(C(=O)O)c(Cl)c3)o2)C1=O	none
C[C@H]1CN([C@@H](C)CO)C(=O)c2cc(C3=CCCCC3)cnc2O[C@@H]1CN(C)C(=O)Nc1cccc(F)c1	none
COc1cccc(S(=O)(=O)N(C)C[C@@H]2OCc3cnnn3CCCC(=O)N([C@@H](C)CO)C[C@@H]2C)c1	DENV2 CPE 20.1!
CCOc1ccccc1C1C(C(=O)Nc2ccccc2OC)=C(C)Nc2nc(CCCO)nn21 (stereo unspecified)	DENV2 CPE 57
CCCN1C(=O)/C(=C2\SC(N3CCCCC3)=NC2=O)c2ccccc21	none (no result: SIRT5 block, ERAP1 inh, E-selectin induc, DENV2 CPE)
COc1ccc(NC(=O)CN2CCc3ccccc3C2)cc1S(=O)(=O)N1CCOCC1	DENV2 CPE 51 (no result: SIRT5 block, PglD DTNB, E-selectin induc)
COc1ccc(-c2noc(Cn3cc(S(=O)(=O)N4CCCC4)ccc3=O)n2)cc1	SIRT5 block 22.2
